# TNAP inh hiacc: inhibitors of human TNAP at high phosphate acceptor concentration; P05186; purified TNAP, CDP-star luminescence, 1 M DEA; inhibition, % at 20 µM; 200,000 tested, 0.03% active; AID 1135;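 active = over 50% inhibition of tissue-nonspecific alkaline phosphatase at 20 µM in the single-dose screen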;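 note: plate controls were DMSO wells for no effect and EDTA-quenched wells as full inhibition for full effect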
# Target sequence (P05186 whole entry, looked up): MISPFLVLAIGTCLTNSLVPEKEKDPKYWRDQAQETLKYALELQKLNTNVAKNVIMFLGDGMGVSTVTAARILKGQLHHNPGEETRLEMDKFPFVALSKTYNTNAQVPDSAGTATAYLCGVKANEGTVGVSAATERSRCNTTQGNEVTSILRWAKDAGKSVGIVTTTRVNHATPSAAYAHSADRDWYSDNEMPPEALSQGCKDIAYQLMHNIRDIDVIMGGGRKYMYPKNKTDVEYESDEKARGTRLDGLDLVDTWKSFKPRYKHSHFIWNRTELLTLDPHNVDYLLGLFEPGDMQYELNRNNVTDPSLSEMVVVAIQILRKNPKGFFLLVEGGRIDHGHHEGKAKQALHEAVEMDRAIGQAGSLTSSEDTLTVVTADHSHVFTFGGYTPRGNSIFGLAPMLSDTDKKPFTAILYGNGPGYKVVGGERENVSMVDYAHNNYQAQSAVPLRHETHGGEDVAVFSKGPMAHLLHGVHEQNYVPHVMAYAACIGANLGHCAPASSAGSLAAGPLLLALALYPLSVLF
# Lmaj promast: inhibitors of Leishmania major promastigote growth | inhibition, % at 10 µM | AID 1063 | Leishmania major promastigotes, resazurin fluorescence viability | 200,000 tested, 9% active; in the data active = inhibition above about 50%;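 note: promastigotes grown with compound for 44 hours at 28 °C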
# TNAP act hi DEA: activators of human TNAP at high phosphate acceptor concentration; activation factor at 20 µM; 200,000 tested, under 10 active; P05186; purified TNAP, CDP-star luminescence, 1 M DEA, 30 min; hits give high values; 0 = EDTA background, 1 = DMSO-only activity;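 active = activation factor at least 2 at 20 µM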
#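 system = human TNAP | amount = enzyme diluted 1/800 final | reagent = 100 µM CDP-star substrate | signal = luminescent substrate turnover signal | dosing = one dose, 20 µM | benchmarks = EDTA negative control, DMSO positive control | measure = activation factor | timing = 30 min reaction, room temperature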
# bCat KO growth: beta-catenin-lacking colon tumor cell growth suppression | 140,000 tested, 1.5% active | HCT116 beta-catenin knockout viability, CellTiter-Glo, 60 h; hits give low values | viability, % at 10 µM | AID 818;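 active = viability at or under a set limit, the compound median less 4 SD, cut at about 6% in these data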;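 note: 0% = Hyamine 1622 control at 20 µM and 100% = untreated cell control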
# TNAP inh noacc: blocks human TNAP activity with no phosphate acceptor present; P05186; AID 1012; inhibition, % at 20 µM; purified TNAP, CDP-star luminescence, 30 min; 200,000 tested, 0.26% active;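 active = tissue-nonspecific alkaline phosphatase inhibition above about 50% at 20 µM in the single-dose screen, limit read from the data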;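 note: 0% = DMSO negative control and 100% = EDTA positive control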
# HCT116 PTEN-null: suppresses growth of cells with PTEN deletion. 140,000 tested, 1.2% active. viability, % at 10 µM. HCT116 PTEN-null viability, CellTiter-Glo, 60 h; hits give low values;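 active = viability at or below a set limit, 4 SD under the median of all tested compounds, cut at about 3.7% in these data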;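 note: PTEN knockout HCT116 line with beta catenin targeted HCT116 as companion control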
# * = called active by the depositor; nt = not tested or not shown. Most compounds without a hit are left out; they make up all but 9.6% or so of the library.
SMILES,TNAP inh hiacc,Lmaj promast,TNAP act hi DEA,bCat KO growth,TNAP inh noacc,HCT116 PTEN-null
CCOC(=O)C1CCCN(CCCc2ccccc2)C1 (centres undefined),-5.5,50.5*,1.1,99.1,23.1,102.1
O=C(Nc1cccc(F)c1)c1ccc(Cn2cc([N+](=O)[O-])cn2)o1,-4.6,11.5,1,nt,-10.9,nt
COc1ccc(N2CCN(C(=O)c3ccccc3Br)CC2)c([N+](=O)[O-])c1,3.3,-4.8,1,nt,1.9,nt
CN(/N=C/c1ccncc1)C1=NS(=O)(=O)c2ccccc21,-0.3,6.2,1,78.2,-7.8,87.2
COc1ccc(OC)c(C2C(C(=O)c3ccccc3)=C(C)Nc3nc4ccccc4n32)c1 (centres undefined),-4.0,79.4*,1,18.3,-4.6,25.7
COc1ccc(C(=O)/C=C/c2cccs2)c(OC(=O)c2cccc([N+](=O)[O-])c2)c1,1.1,22.9,1,30.6,-3.4,29.6
O=C(Nc1ccccc1)C1=C[C@@H](c2ccc(Br)cc2)C[C@@H](OCc2ccc(CO)cc2)O1,-0.1,56.1*,1,nt,-1.8,nt
CCn1ncc([N+](=O)[O-])c1C(=O)Nc1cc(C)on1,0.3,92.4*,1,100.7,-1.5,100.8
CNC(=O)C1CC(=O)N(CCCc2ccccc2)C(=Nc2ccccc2)S1 (centres undefined),0.0,55.3*,1,95.1,-3.4,86.6
OCCC1CN(CC#Cc2ccccc2)CCN1C1CCCC1 (centres undefined),-3.0,23.2,1,nt,-8.6,nt
O=c1nc2ccccc2c2n1CC(CN1CCN(C(c3ccccc3)c3ccccc3)CC1)N2 (centres undefined),-3.2,66.5*,1,nt,-6.8,nt
COc1cc(SC)ccc1C(=O)Nc1c(Cl)cncc1Cl,-2.7,95.4*,1,nt,-8.1,nt
CC12CN(C(=S)Nc3ccccc3)CC(C)(CN(C(=S)Nc3ccccc3)C1)C2=O,2.5,-1.6,1,nt,1.4,nt
COc1cccc(/C=N/NC(=O)C[n+]2ccccc2)c1O,-1.9,-10.3,1,94.6,-81.3,103.5
c1ccc(-c2oc3ncnc(NCCN4CCOCC4)c3c2-c2ccccc2)cc1,-2.4,98.0*,1,76.5,5.3,65.2
COc1cccc(CNc2nc3ccccc3n2CCN2CCCCC2)c1,-1.8,43.9,1,77.4,9.1,65.2
COc1ccc2[nH]c(C)c(CCNC(=S)Nc3ccccc3C)c2c1,-3.8,8.2,1,54.0,-5.7,66.5
Nc1nnc(CCS(=O)(=O)c2ccc(Br)cc2)s1,-3.7,0.0,1,nt,-7.3,nt
CCn1cc(CNC(=O)CCc2ccc(OC)cc2)cn1,1.1,-7.3,1,85.4,2.4,77.2
OC(COc1ccccc1CNCc1cccnc1)CN1CCc2ccccc2C1 (centres undefined),-6.3,9.4,1.1,nt,-3.4,nt
CN(C)CCNC(=O)c1ccc(COc2ccc(Cl)cc2Cl)cc1,-3.9,99.0*,1,3.1*,-10.4,1.6*
COc1ccc(CCNC(=O)CSc2nc(C)cs2)cc1,-5.3,-4.2,1.1,101.4,-18.4,102.2
O=C(Cc1ccc([N+](=O)[O-])cc1)N1N=C(C2CC2)CC1(O)C(F)(F)F (centres undefined),-2.6,-1.6,1,nt,-8.4,nt
Cc1onc(-c2ccccc2)c1C(=O)N1CCN(Cc2ccc3c(c2)OCO3)CC1,-3.1,-4.3,1,nt,-4.4,nt
Cc1cc(O)c(/C=N/Nc2ccccc2)c(=O)o1,1.9,75.7*,1,107.8,-2.4,103.7
SMILES,TNAP inh hiacc,Lmaj promast,TNAP act hi DEA,bCat KO growth,TNAP inh noacc,HCT116 PTEN-null
Cc1ccc(C)c2c1sc(=NC(=O)CN1C(=O)CCC1=O)n2C,-5.7,90.5*,1.1,86.4,-20.8,89.7
CCOC(=O)c1c(C)[nH]c(C)c1C(=O)COc1ncnc2cc([N+](=O)[O-])ccc12,-2.2,10.4,1,nt,-2.5,nt
Cn1nc(C(=O)Nc2cccc(C(F)(F)F)c2)ccc1=O,-6.3,98.6*,1.1,104.0,-9.1,93.1
O=C(Nc1ccccc1)/C(=C/c1ccccc1)c1ccccc1,1.5,97.7*,1,76.8,-4.9,78.9
Cc1cc(C(F)(F)F)nn2cnnc12,-6.4,-6.5,1.1,nt,-17.2,nt
N=C(c1cccc([N+](=O)[O-])c1)N1CCCCC1,-6.3,-5.4,1.1,nt,-0.5,nt
